Test results as given in ChEMBL document CHEMBL1135300, “The mechanism of the irreversible inhibition of estrone sulfatase (ES) through the consideration of a range of methane- and amino-sulfonate-based compounds” (Bioorg Med Chem Lett, 2002).

Biological target: T1, Steryl-sulfatase (Homo sapiens) (UniProt P08842)
T1 sequence (whole entry): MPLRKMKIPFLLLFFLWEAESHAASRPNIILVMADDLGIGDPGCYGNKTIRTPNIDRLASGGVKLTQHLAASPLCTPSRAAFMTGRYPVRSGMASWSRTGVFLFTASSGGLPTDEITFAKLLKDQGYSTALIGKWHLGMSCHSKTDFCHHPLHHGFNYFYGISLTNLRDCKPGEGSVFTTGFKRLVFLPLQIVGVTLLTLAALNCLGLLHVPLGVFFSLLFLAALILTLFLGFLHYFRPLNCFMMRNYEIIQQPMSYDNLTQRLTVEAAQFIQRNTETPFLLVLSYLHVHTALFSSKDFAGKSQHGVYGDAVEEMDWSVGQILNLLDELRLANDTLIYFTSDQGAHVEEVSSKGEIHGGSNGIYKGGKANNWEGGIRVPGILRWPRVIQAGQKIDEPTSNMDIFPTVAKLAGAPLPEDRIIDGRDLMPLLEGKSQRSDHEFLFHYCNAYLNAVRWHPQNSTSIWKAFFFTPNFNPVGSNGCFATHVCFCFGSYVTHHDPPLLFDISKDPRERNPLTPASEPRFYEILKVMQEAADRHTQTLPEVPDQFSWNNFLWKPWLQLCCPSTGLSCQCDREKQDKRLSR
Assay: In vitro inhibition of estrone sulfatase at 10 mM.
Outline: (§1)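 ³H-estrone sulfate (750,000 dpm per tube) with inhibitors from ethanol stock, ethanol evaporated under nitrogen. Placental microsomes in 0.05 M Tris–HCl, pH 7.2, were prewarmed 5 min at 37 °C, then added; 1 mL total, incubated 20 min at 37 °C. Toluene quench, extraction, and scintillation counting of product. Triplicates; no-inhibitor controls; boiled-microsome blanks.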

Row | SMILES | inhibition
1 | CCCCCCCCOS(N)(=O)=O | 0%
2 | CCCCCCCOS(N)(=O)=O | 0%
3 | CCCCCCCCCOS(N)(=O)=O | 0%

Biological target: T1, Steryl-sulfatase (Homo sapiens)
Assay: In vitro inhibition of estrone sulfatase at 1 mM.
Outline: as §1

Row | SMILES | inhibition
4 | NS(=O)(=O)Oc1cccc(I)c1 | 89.4%
5 | NS(=O)(=O)OCC(Cl)Cl | 30%
6 | NS(=O)(=O)OCCCl | 15%
7 | NS(=O)(=O)Oc1cccc(F)c1 | 79.6%
8 | CCCCCCCCCCCCOS(C)(=O)=O | 17%
9 | NS(=O)(=O)Oc1ccc(F)cc1 | 37%
10 | N#Cc1ccc(OS(N)(=O)=O)cc1 | 74.4%
11 | CCCCCCCCCOS(C)(=O)=O | 28%
12 | NS(=O)(=O)Oc1ccc(Cl)cc1 | 37.6%
13 | NS(=O)(=O)Oc1ccccc1 [PHENYLSULFAMATE] | 29.7%
14 | Cc1ccc(OS(N)(=O)=O)cc1 | 27.4%
15 | NS(=O)(=O)Oc1ccc(I)cc1 | 66%
16 | NS(=O)(=O)Oc1ccc([N+](=O)[O-])cc1 | 82.5%
17 | Cc1cccc(OS(N)(=O)=O)c1 | 39.5%
18 | NS(=O)(=O)OCC(Cl)(Cl)Cl | 60%
19 | NS(=O)(=O)Oc1cccc(Br)c1 | 75.1%
20 | NS(=O)(=O)Oc1cccc([N+](=O)[O-])c1 | 90.4%
21 | NS(=O)(=O)Oc1ccc(Br)cc1 | 50.8%
22 | N#Cc1cccc(OS(N)(=O)=O)c1 | 84.3%
23 | NS(=O)(=O)Oc1cccc(Cl)c1 | 62%

Biological target: T2, Steryl-sulfatase (Homo sapiens, UniProt P08842)
T2 sequence (P08842 whole entry): T1 sequence (whole entry)
Assay: In vitro inhibition of estrone sulfatase.
Outline: as §1

Row | SMILES | IC50
24 | NS(=O)(=O)Oc1cccc(I)c1 | 120 uM l-1
25 | NS(=O)(=O)Oc1cccc(F)c1 | 2089 uM l-1
26 | NS(=O)(=O)Oc1ccc(F)cc1 | 537 uM l-1
27 | N#Cc1ccc(OS(N)(=O)=O)cc1 | 300 uM l-1
28 | NS(=O)(=O)Oc1ccc(Cl)cc1 | 1585 uM l-1
29 | NS(=O)(=O)Oc1ccccc1 [PHENYLSULFAMATE] | > 10000 uM l-1
30 | Cc1ccc(OS(N)(=O)=O)cc1 | > 10000 uM l-1
31 | NS(=O)(=O)Oc1ccc(I)cc1 | 560 uM l-1
32 | NS(=O)(=O)Oc1ccc([N+](=O)[O-])cc1 | 330 uM l-1
33 | Cc1cccc(OS(N)(=O)=O)c1 | 2089 uM l-1
34 | NS(=O)(=O)OCC(Cl)(Cl)Cl | 750 uM l-1
35 | NS(=O)(=O)Oc1cccc(Br)c1 | 257 uM l-1
36 | NS(=O)(=O)Oc1cccc([N+](=O)[O-])c1 | 120 uM l-1
37 | NS(=O)(=O)Oc1ccc(Br)cc1 | 912 uM l-1
38 | N#Cc1cccc(OS(N)(=O)=O)c1 | 191 uM l-1
39 | NS(=O)(=O)Oc1cccc(Cl)c1 | 537 uM l-1
